Data reported in ChEMBL document CHEMBL1833877, “Antinociceptive properties of bergenin” (J Nat Prod, 2011).

Assays:
Mus musculus [1] = experiment: Neurotoxicity in mouse assessed as effect on motor coordination by measuring reduced latency at 10 mg/kg, ip after 40 mins by rotarod test; type: toxicity, organism-based; set-up: dose 10 mg/kg, route intraperitoneal; conditions: in vivo
Procedure, shortened: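 Rotarod: a 3 cm bar split into five compartments, turning at a constant 5 rpm. Male mice were placed on the rod 40 min after ip dosing (vehicle 2% DMSO in saline), and time on the rod was recorded up to 120 s. Result is mean time per group; n = 6, one-way ANOVA with Tukey's test.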

Mus musculus [2] = experiment: Neurotoxicity in mouse assessed as effect on motor coordination at 10 mg/kg, ip after 40 mins by open field test; type: toxicity, organism-based; set-up: dose 10 mg/kg, route intraperitoneal; conditions: in vivo
Procedure, shortened: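 Male mice were dosed ip (vehicle 2% DMSO in saline). 40 min later each was placed alone in a 40 × 60 × 50 cm wooden box with the floor divided into 12 squares. Squares crossed with all four paws were counted over 3 min. n = 6 mice per group, means ± SEM, one-way ANOVA with Tukey's test.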

CN1C(=O)CN=C(c2ccccc2)c2cc(Cl)ccc21 [DIAZEPAM]
Activity (Mus musculus [1]): Toxic
Activity (Mus musculus [2]): Toxic
